Source: ChEMBL document CHEMBL4373737, “New thiazole-2(3H)-thiones containing 4-(3,4,5-trimethoxyphenyl) moiety as anticancer agents” (Eur J Med Chem, 2020)
pIC50: −log10 of the molar value. Calls of active or inactive are those of the source. The rule behind the calls is not given here.

Experiments:
MCF7 [1] = test: Cell cycle arrest in human MCF7 cells assessed as accumulation at sub-G1 phase at 12 ug/ml after 48 hrs by RNase A/propidium iodide staining based FACScalibur flow cytometry (reference value: 0.66 %); format: functional
How it was run: (§1)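 MCF-7 seeded at 25×10^4 cells/well, treated 24 h later with 12 µg/mL for 48 h; untreated control. Cells washed in cold PBS, fixed in 70% ethanol ≥3 h, RNase A 1 h at room temperature, then propidium iodide. Phase distribution (sub-G1, G1, S, G2/M) read by flow cytometry.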

A549 [2] = test: Cytotoxicity against human A549 cells assessed as reduction in cell viability after 48 hrs by MTT assay; format: functional, cell-based; conditions: A549, 48 h
How it was run: (§2)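 MTT viability assay. Stocks in DMSO were diluted into culture medium to final 1, 5, 10, 50 and 100 µg/mL, with DMSO below 1%. A549, MCF-7, SKOV3 and normal mouse fibroblast L929 were used, with etoposide as reference. Values are means of three experiments. L929 was also tested up to 200 µg/mL alongside cisplatin 50 µg/mL.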

MCF7 [3] = test: Cytotoxicity against human MCF7 cells assessed as reduction in cell viability after 48 hrs by MTT assay; format: functional, cell-based; conditions: MCF7, 48 h; how it was run: as §2
SK-OV-3 [4] = test: Cytotoxicity against human SKOV3 cells assessed as reduction in cell viability after 48 hrs by MTT assay; format: functional, cell-based; conditions: SK-OV-3, 48 h; how it was run: as §2
L929 [5] = test: Cytotoxicity against mouse L929 cells assessed as […] cell viability after 48 hrs by MTT assay; format: cell-based; conditions: L929, 48 h; how it was run: as §2
[6] = Hemolytic activity in human erythrocytes at 10 ug/ml after 1 hr relative to control; format: ADME, cell-based, Erythrocyte; conditions: read-out: Activity
How it was run: (§3)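 Human erythrocytes; DMSO stock added 1:20 to diluted cells to give final 1, 5 and 10 µg/mL. DMSO served as negative control and Triton X-100 (2% v/v) as positive (100%) control. Percent hemolysis measured in three repeats, mean ± SD.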

Erythrocyte = test: Hemolytic activity in human erythrocytes at 1 to 5 ug/ml after 1 hr; format: ADME, cell-based; how it was run: as §3
L929 [7] = test: Genotoxicity in mouse L929 cells assessed as induction of DNA damage at 10 ug/ml incubated for 1 hr by alkaline comet assay; format: toxicity, cell-based; conditions: l929, 1 h
How it was run: (§4)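 Alkaline comet assay in L929 seeded at 250000 cells/well and exposed for 1 h to 10 µg/mL; etoposide 0.5 µg/mL served as positive control and untreated cells as negative. Cells were embedded in low-melt agarose and lysed 1 h at 4 °C (2.5 M NaCl, 100 mM EDTA, 10 mM Tris, pH 10, 10% DMSO, 1% Triton X-100). DNA unwound 40 min at pH>13, electrophoresed 25 V/300 mA 20 min, neutralized, stained with ethidium bromide. Tail length, % tail DNA and tail moment scored; mean ± SEM.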

[8] = (§5) Inhibition of sheep brain tubulin polymerization incubated for 15 mins in presence of GTP by turbidimetric method; parameters: species or system Ovis aries
How it was run: (§6)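 Tubulin purified from sheep brain by three polymerization/depolymerization cycles. It was preincubated 15 min on ice with 0.5, 2, 10 or 20 µg/mL, then polymerization started with 1 mM GTP at 37 °C and followed by turbidity at 350 nm. IC50 was taken from area under the curve, with untreated control set as 100% polymerization. Colchicine served as reference.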

Ovis aries [9] = organism: Ovis aries; test: as §5; how it was run: as §6
MCF7 [10] = test: Cell cycle arrest in human MCF7 cells assessed as accumulation at G1 phase at 12 ug/ml after 48 hrs by RNase A/propidium iodide staining based FACScalibur flow cytometry (reference value: 44.45 %); format: functional; how it was run: as §1
MCF7 [11] = test: Cell cycle arrest in human MCF7 cells assessed as accumulation at S phase at 12 ug/ml after 48 hrs by RNase A/propidium iodide staining based FACScalibur flow cytometry (reference value: 38.2 %); format: functional; how it was run: as §1
MCF7 [12] = test: Cell cycle arrest in human MCF7 cells assessed as accumulation at G2/M phase at 12 ug/ml after 48 hrs by RNase A/propidium iodide staining based FACScalibur flow cytometry (reference value: 16.69 %); format: functional; how it was run: as §1
SK-OV-3 [13] = test: Induction of apoptosis in human SKOV3 cells assessed as viable cells at 2 ug/ml after 48 hrs by AnnexinV-FITC/propidium iodide staining based FACScan flow cytometry analysis relative to control; format: functional; conditions: SK-OV-3, 48 h, read-out: Activity
How it was run: (§7)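 SKOV3 seeded at 1×10^6 cells/well for 24 h, then given fresh medium containing 2 or 4 µg/mL for 48 h. Cells harvested by trypsinization, PBS-washed, stained with Annexin-V-FITC 15 min at room temperature, then PI 10 min. Flow cytometry with 488 nm excitation; quadrants were necrotic, late apoptotic, viable and early apoptotic.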

SK-OV-3 [14] = test: Induction of apoptosis in human SKOV3 cells assessed as early apoptotic cells at 2 ug/ml after 48 hrs by AnnexinV-FITC/propidium iodide staining based FACScan flow cytometry analysis relative to control; format: functional; how it was run: as §7
SK-OV-3 [15] = test: Induction of apoptosis in human SKOV3 cells assessed as late apoptotic cells at 2 ug/ml after 48 hrs by AnnexinV-FITC/propidium iodide staining based FACScan flow cytometry analysis relative to control; format: functional; how it was run: as §7
SK-OV-3 [16] = test: Induction of apoptosis in human SKOV3 cells assessed as necrotic cells at 2 ug/ml after 48 hrs by AnnexinV-FITC/propidium iodide staining based FACScan flow cytometry analysis relative to control; format: functional; how it was run: as §7
SK-OV-3 [17] = test: Induction of apoptosis in human SKOV3 cells assessed as viable cells at 4 ug/ml after 48 hrs by AnnexinV-FITC/propidium iodide staining based FACScan flow cytometry analysis relative to control; format: functional; conditions: SK-OV-3, 48 h, read-out: Activity; how it was run: as §7
SK-OV-3 [18] = test: Induction of apoptosis in human SKOV3 cells assessed as early apoptotic cells at 4 ug/ml after 48 hrs by AnnexinV-FITC/propidium iodide staining based FACScan flow cytometry analysis relative to control; format: functional; how it was run: as §7
SK-OV-3 [19] = test: Induction of apoptosis in human SKOV3 cells assessed as late apoptotic cells at 4 ug/ml after 48 hrs by AnnexinV-FITC/propidium iodide staining based FACScan flow cytometry analysis relative to control; format: functional; how it was run: as §7
SK-OV-3 [20] = test: Induction of apoptosis in human SKOV3 cells assessed as necrotic cells at 4 ug/ml after 48 hrs by AnnexinV-FITC/propidium iodide staining based FACScan flow cytometry analysis relative to control; format: functional; how it was run: as §7
Ovis aries [21] = organism: Ovis aries; test: Inhibition of colchicine binding to sheep brain tubulin assessed as decrease in fluorescence of colchicine-tubulin complex at 1 to 5 uM by fluorescence based assay
How it was run: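 Purified tubulin (0.25 µM) incubated 1 h at 37 °C with colchicine 0.1, 0.25, 0.5 or 1 µM, then test compound at final 1 or 5 µM. Fluorescence read at ex 360/em 430 nm, corrected for compound background, expressed as F/F0; n=3.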

L929 [22] = test: Genotoxicity in mouse L929 cells assessed as induction of DNA damage at 0.5 ug/ml incubated for 1 hr by alkaline comet assay; format: toxicity, cell-based; conditions: l929, 1 h; how it was run: as §4
B16 = test: Cytotoxicity against mouse B16 cells assessed as reduction in cell growth; format: functional, cell-based
HCT-116 = test: Cytotoxicity against human HCT116 cells assessed as reduction in cell growth; format: functional, cell-based
MCF7 [23] = test: Cytotoxicity against human MCF7 cells assessed as reduction in cell growth; format: functional, cell-based
A549 [24] = test: Cytotoxicity against human A549 cells assessed as reduction in cell growth; format: functional, cell-based
PC-3 = test: Cytotoxicity against human PC3 cells assessed as reduction in cell growth; format: functional, cell-based

SMILES | pIC50 (A549 [2]) | pIC50 (MCF7 [3]) | pIC50 (SK-OV-3 [4]) | IC50 (MCF7 [3]) | other results
COc1cc(-c2csc(=S)n2Cc2ccc(Cl)cc2)cc(OC)c1OC | 5.17 | 5.23 | 4.74 |  | Activity (MCF7 [1]): 17.28%; IC50 (L929 [5]): > 200 µg/mL; hemolysis at 1 h, 10 ug/ml [6]: < 25%; Activity (Erythrocyte): Non-Toxic; Activity (L929 [7]): Toxic; IC50 [8]: 9.97 µg/mL; inhibition (Ovis aries [9]): Dose-dependent effect; Activity (MCF7 [10]): 54.57%; Activity (MCF7 [11]): 22.43%; Activity (MCF7 [12]): 5.72%; viability at 2 µg/mL (SK-OV-3 [13]): 64.1%; Activity (SK-OV-3 [14]): 6.2%; Activity (SK-OV-3 [15]): 13.55%; Activity (SK-OV-3 [16]): 16.12%; viability at 4 µg/mL (SK-OV-3 [17]): 64.1%; Activity (SK-OV-3 [18]): 6.2%; Activity (SK-OV-3 [19]): 15.49%; Activity (SK-OV-3 [20]): 19.9%
COc1cc(C2(O)CSC(=S)N2Cc2ccccc2Cl)cc(OC)c1OC (stereo not given) | 4.84 | 4.91 | 4.92 |  | 
COc1cc(-c2csc(=S)n2Cc2ccccc2)cc(OC)c1OC | 4.92 | 4.86 | 4.76 |  | 
COc1cc(-c2csc(=S)n2Cc2ccc(O)cc2)cc(OC)c1OC | 4.81 | 4.66 | 4.73 |  | 
COc1cc(-c2csc(=S)n2Cc2ccccc2Cl)cc(OC)c1OC | 4.86 | 5.55 | 4.87 |  | Activity (MCF7 [1]): 14.74%; IC50 (L929 [5]): > 200 µg/mL; hemolysis at 1 h, 10 ug/ml [6]: < 25%; Activity (L929 [7]): Non-Toxic; IC50 [8]: 5.14 µg/mL; inhibition (Ovis aries [9]): Dose-dependent effect; inhibition (Ovis aries [21]): Active; Activity (MCF7 [10]): 78.02%; Activity (MCF7 [11]): 7.17%; Activity (MCF7 [12]): 0.07%; viability at 2 µg/mL (SK-OV-3 [13]): 68.9%; Activity (SK-OV-3 [14]): 3.06%; Activity (SK-OV-3 [15]): 15.49%; Activity (SK-OV-3 [16]): 12.57%; viability at 4 µg/mL (SK-OV-3 [17]): 58.9%; Activity (SK-OV-3 [18]): 7.6%; Activity (SK-OV-3 [19]): 19.81%; Activity (SK-OV-3 [20]): 13.72%
COc1cc(C2(O)CSC(=S)N2C)cc(OC)c1OC (stereo not given) | 4.99 | 4.58 | 4.87 |  | 
COc1cc(-c2csc(=S)n2Cc2ccc(F)cc2)cc(OC)c1OC | 4.80 | 5.00 | 4.73 |  | 
COc1cc(C2(O)CSC(=S)N2Cc2ccc(Cl)cc2)cc(OC)c1OC (stereo not given) | 4.94 | 4.73 | 4.74 |  | 
COc1cc(-c2csc(=S)n2-c2ccc(Cl)c(Cl)c2)cc(OC)c1OC | 4.92 | 5.02 | 4.75 |  | 
COc1cc(-n2c(-c3ccc(Cl)cc3)csc2=S)cc(OC)c1OC |  |  |  | > 100 µg/mL | 
COc1cc(-c2csc(=S)n2-c2ccc(Cl)cc2)cc(OC)c1OC | 4.81 | 4.77 | 4.75 |  | 
COc1cc(-c2csc(=S)n2C)cc(OC)c1OC | 4.76 | 4.56 | 4.63 |  | 
COc1cc([C@@H]2c3cc4c(cc3[C@@H](O[C@@H]3O[C@@H]5CO[C@@H](C)O[C@H]5[C@H](O)[C@H]3O)[C@H]3COC(=O)[C@H]23)OCO4)cc(OC)c1O [ETOPOSIDE] | 5.22 | 5.24 | 5.04 |  | Activity (L929 [22]): Toxic
COc1ccc(-c2coc(=O)n2-c2cc(OC)c(OC)c(OC)c2)cc1N |  |  |  |  | pIC50 (B16): 8.37 to 8.96; pIC50 (HCT-116): 8.37 to 8.96; pIC50 (MCF7 [23]): 8.37 to 8.96; pIC50 (A549 [24]): 8.37 to 8.96; pIC50 (PC-3): 8.37 to 8.96
COc1cc(C2(O)CSC(=S)N2Cc2ccc(F)cc2)cc(OC)c1OC (stereo not given) | 4.67 | 4.92 | 4.91 |  | 
COc1cc(C2(O)CSC(=S)N2Cc2ccccc2)cc(OC)c1OC (stereo not given) | 4.89 | 4.87 | 4.86 |  | 
